Compound activity: PubChem, several laboratories
Sampled rows, rich in hits. Any-hit rate of the full collection: about 2.6%.
b-catenin transl: alters nuclear translocation of beta-catenin in HeLa cells. immunofluorescence imaging. nuclear translocation activity, % at 5 µM. hit rate 0.3% among 190,000;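 active means nuclear translocation activity above 50% at 5 µM, with a well cell count of 50 or more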;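 further: per-cell ratio of nuclear to cytoplasmic median beta-catenin stain intensity; plate controls were DMSO negative control for no effect and GSK-3 inhibitor IX positive control for full effect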
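System: HeLa cells, endogenous beta-catenin; compound dosing: 5 µM primary single dose, 0.1% DMSO, 0.02–20 µM confirmation series; incubation: 24 h compound exposure at 37°C, 5% CO2; signal: beta-catenin immunofluorescence imaging with DAPI; evaluation: % activation, nuclear-to-cytoplasmic median beta-catenin signal ratio per cell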
NPY Y1 blocker: blocks the human neuropeptide Y Y1 receptor | HEK293-CNG Y1 cells, membrane potential fluorescence; NPY at EC95, then isoproterenol | inhibition, % at 3.6 µM | hit rate 1% among 200,000;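 active means inhibition above the campaign mean inhibition of all tested compounds plus 3 SD, cut at about 20% in these data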;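 further: 0% = DMSO wells given NPY plus isoproterenol and 100% = isoproterenol alone without NPY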
Target sequence (P25929 whole entry, looked up): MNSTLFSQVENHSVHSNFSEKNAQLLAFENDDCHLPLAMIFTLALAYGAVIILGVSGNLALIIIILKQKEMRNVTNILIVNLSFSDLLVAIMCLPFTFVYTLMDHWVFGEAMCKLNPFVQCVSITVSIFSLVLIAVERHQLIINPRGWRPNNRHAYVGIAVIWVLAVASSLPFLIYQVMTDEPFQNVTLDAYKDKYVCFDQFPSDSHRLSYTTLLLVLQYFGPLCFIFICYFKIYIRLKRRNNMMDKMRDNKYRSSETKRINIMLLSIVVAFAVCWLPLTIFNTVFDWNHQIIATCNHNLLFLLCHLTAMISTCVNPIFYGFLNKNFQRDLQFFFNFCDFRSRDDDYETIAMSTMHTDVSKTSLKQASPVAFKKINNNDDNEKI
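Material: Y1- and CNG-channel-expressing HEK293 cells / Probe or stimulus: NPY 25 nM then isoproterenol 1 µM plus Ro 20-1724 25 µM / Doses: 3.6 µM single dose, DMSO 0.4% / Schedule: compound incubation 1 h at room temperature, readout 45 min post-stimulation / Signal: membrane potential fluorescence / Benchmarks: isoproterenol-only wells as full block versus NPY-plus-isoproterenol wells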
NPY-Y1 PAM-ag: human NPY-Y1 potentiation or agonism, primary screen | hit rate 0.37% among 220,000 | P25929 | NPY-Y1 expressing cells, potentiator/agonist activation | activation, % at 3.6 µM | AID 1304; in the data active means activation above about 33%, passing the limit was not always enough;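 further: cells stimulated with NPY at EC10 then isoproterenol at EC100; 0% = low agonist plus stimulus and 100% = saturating agonist plus stimulus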
NPY2 pot ag: human NPY-Y2 potentiation or agonism, primary screen. P49146. cells expressing NPY-Y2, potentiator/agonist read-out. activation, % at 3.6 µM. hit rate 0.45% among 220,000. AID 1359; in the data active means activation above about 27%;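 further: cells stimulated with NPY near EC25 plus isoproterenol at EC100; 0% = vehicle plus submaximal agonist and 100% = vehicle plus saturating agonist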
NPY Y2 blocker: NPY-Y2 (human) receptor antagonism | hit rate 0.99% among 140,000 | inhibition, % at 2.7 µM | AID 793 | NPY-Y2 expressing cells, antagonist mode | P49146; in the data active means inhibition above about 17%;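 further: 0% = vehicle with agonist challenge and 100% = reference antagonist with challenge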
MT stabilizer: microtubule stabilization, imaging screen; HeLa tubulin immunostaining HCS, 24 h; share of cells brighter than vehicle mean+2SD; % tubulin-high responders, % at 10 µM; hit rate 0.83% among 200,000; AID 2205;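 active means plate Z-score above 3 for both tubulin-high and condensed-nucleus cell shares, with cell loss under 80%, at 10 µM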;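 further: anti alpha tubulin signal scored within the nucleus-defined area of each cell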
The depositor's hits bear a star; . = no result given.

SMILES	b-catenin transl	NPY Y1 blocker	NPY-Y1 PAM-ag	NPY2 pot ag	NPY Y2 blocker	MT stabilizer
CCOc1c(Br)cc(CNc2ccc3c(c2)OCCO3)cc1OC	132*	18	-13	-14	2	12
O=C(N/N=C/c1ccsc1)c1cc(-c2ccncc2)nc2ccccc12	11	4	2	-6	4	13*
CCOc1ccc(/C=N/Nc2cc(=O)n(C)c(=O)n2C)cc1	2	2	-8	-5	1	2
CCOCCCNC(=O)c1ccc(Cn2c(=O)[nH]c3ccsc3c2=O)cc1	0	11	-9	2	.	3
Nc1sc(-c2ccccc2)cc1C(=O)N/N=C/c1ccc(Cl)cc1	1	.	31	-2	.	.
O=C(O)c1ncc(Cl)c(Cl)c1Cl	1	.	20	3	.	.
Cc1cccc(CN2CCN(C(=O)CCl)CC2)c1	0	5	-3	9	0	3
CSc1ccccc1NC(=O)CSCc1ccc(C)cc1	7	-1	-17	-22	4	30*
CC(C)COC(=O)Nc1nnc(SCCOc2ccccc2)s1	1	29*	-49	-23	14	2
O=C(Nc1cccc(Cl)c1)OCc1cn(-c2ccccc2)nn1	0	21*	-11	-17	.	4
c1ccc2c(c1)oc1c(NCc3ccc4c(c3)OCO4)ncnc12	-5	6	-32	-19	18*	3
C=CCc1ccccc1OCC(O)CN1CCN(c2ccccc2F)CC1 (centres undefined)	-2	-12	95*	87*	5	2
COc1ccc(-c2cc(C(=O)Nc3ccc(O)cc3)c3ccccc3n2)cc1OC	1	.	-14	-28	.	.
C[C@H](NC(N)=O)C(=O)Nc1ccc2c(c1)OCO2	-1	.	10	-9	.	.
Cc1ccc(-n2nc3ccc(NC(=S)NC(=O)/C=C/c4ccco4)cc3n2)cc1	2	-4	0	-2	0	2
Cc1cc(NC(=O)CSc2cn(C)c3ccccc23)no1	.	-2	2	2	2	3
Brc1ccc2c(c1)C(c1cccnc1)=NNC(c1cccs1)=N2	18	1	-18	-3	3	18*
Cc1onc(-c2c(Cl)cccc2Cl)c1C(=O)N1CCN(c2ccccc2)CC1	0	4	-2	13	.	21*
CC(C)(C)c1nn(-c2ccccc2)c2[nH]c(=O)c(CNCc3ccco3)cc12	0	-3	47	10	3	7
COc1ccc2ccccc2c1CNCCCN1CCOCC1	0	14	-31	-15	.	1
Cn1cc(/C=N/n2cnc3scc(-c4ccccc4)c3c2=O)c2ccccc21	71*	5	-23	-7	-1	28*
COC(=O)c1cc(Cl)c(NC(=O)C(C)C)cc1OC	0	5	-14	-5	.	2
C=CCSc1nc(N)c(C#N)c(-c2ccc(C)cc2)c1C#N	.	-12	45*	45*	-7	4
CN(C(=O)c1ccc2c(c1)SC1=NS(=O)(=O)CCN12)C(c1ccccc1)c1ccccc1	-1	37*	-21	-20	22*	2
Cc1nc2oc3c(NCc4ccccc4)ncnc3c2c2c1COC(C)(C)C2	3	-5	-6	-8	0	2
SMILES	b-catenin transl	NPY Y1 blocker	NPY-Y1 PAM-ag	NPY2 pot ag	NPY Y2 blocker	MT stabilizer
O=C1CCCc2cc3c(cc21)CC1(C3)Cc2cc3c(cc2C1)C(=O)CCC3	72*	.	5	3	.	.
COC(=O)C(C)NC(=O)c1ccc(C(C)(C)C)cc1 (centres undefined)	-3	-1	-28	-4	0	3
Cn1c(=O)c([N+](=O)[O-])c(NCc2ccccc2Cl)c2ccccc21	1	.	10	-12	.	.
COC(=O)C1=C(Nc2ccc(C)cc2)C=C(C)C(C(=O)OC)C1c1ccc(OC)cc1 (centres undefined)	72*	30*	-55	-20	23*	31*
N#Cc1c(N)nc2c(c1-c1ccccc1)CCC2	2	-4	13	5	.	6
COc1ccc(-c2oc(NC(=O)CSc3ncn[nH]3)c(C#N)c2-c2ccc(OC)cc2)cc1	0	-2	31	16	-3	47*
Cn1c2c(c(=O)n(C)c1=O)C(C(F)(F)F)(C(F)(F)F)N=C(c1ccccc1Cl)N2	-2	-2	-5	11	-1	3
COc1ccc(C2(CNC(=O)c3cccc([N+](=O)[O-])c3)CCOCC2)cc1OC	-1	-5	-8	-1	-1	3
O=C(NC1CC1)c1cccc(Nc2ccc(-c3ccc4c(c3)OCCO4)nn2)c1	.	-10	-18	11	-1	4
Cc1ccc(NC(=O)/C=C/c2ccco2)nc1	146*	8	-1	-9	4	4
Cc1cc(C)nc(N2CCCC(C(=O)NCCC3=CCCCC3)C2)n1 (centres undefined)	0	6	15	18	-2	7
CN(C)C(=O)CSc1nc(-c2ccccc2)nc2c1CCCC2	.	6	-25	0	6	4
C=CCn1c(=O)n2ncnc2c2c3c(sc21)CCCC3	.	-2	-15	1	6	1
CCOC(=O)Nc1c(C(=O)OC)[nH]c2cc(OC)ccc12	4	-5	5	14	3	36*
CCCCN(CCCC)CCNC(=O)Cc1nc2c(c(=O)[nH]c(=O)n2C)n1C	0	1	-7	-15	1	3
NC(=O)CSc1nc(-c2ccccc2)nc2c1CCCC2	0	4	4	-3	.	2
CN1CCOC(=O)/C1=N/Nc1cc(Cl)ccc1Cl	0	-4	-24	4	.	3
O=C(/C=C/c1cccc2ccccc12)NCCC1=CCCCC1	2	32*	-50	-21	22*	2
CCCCCOc1ccc(Br)cc1CSC(=N)N	89*	46*	-99	-3	35*	14
CCOC(=O)COc1cc(-n2c(=S)[nH]c3cc(OC)c(OC)cc3c2=O)c(Cl)cc1Cl	-2	-3	-3	-4	.	9.2*
Cc1cccc(OCC(O)Cn2c(=N)n(CCN3CCCCC3)c3ccccc32)c1 (centres undefined)	-1	57*	-49	-41	84*	9
CCc1ccc(C(c2c(C)nn(-c3ccccc3)c2N)c2c(C)nn(-c3ccccc3)c2N)cc1	1	-3	2	9	2	4
CC(=O)c1ccc2noc(-c3ccc(F)cc3)c2c1	1	-1	14	3	.	3
O=C1N/C(=N\N=C\c2cccs2)SC1Cc1cccc(Cl)c1 (centres undefined)	25	4	-15	15	7	22*
